According to PMC5018462 (Brain research, 2016):
Like-named read-outs stand apart in the source and are kept apart here.

How the values were obtained:
[1] = Solubility during SEC isolation in aCSF; format: physicochemical; settings: SEC isolation on Superdex 75 in aCSF pH 7.8
Summary of the method: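 It stood 30 min–4 h at room temperature and was spun at 18,000g. Supernatant ran on a BSA-coated Superdex 75 column in aCSF at 0.5 mL min−1, A280 monitored, with fractions kept on ice.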

primary murine microglia = test: Microglial uptake by confocal fluorescence microscopy; format: cell-based, murine (C57BL/6); settings: for uptake by primary microglia, unlabeled Aβ42: immunostained with AF488-conjugated secondary antibody
Summary of the method: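 Microglia in glass-bottom dishes in serum- and GM-CSF-free medium at 37 °C. Conditions: 10 µM AF488-Aβ42 over time; various concentrations for 10 min; 5 µM labeled (imaged directly) or unlabeled Aβ42 (Ab9 1:5000, NL493 secondary). Fixed in 3.7% formaldehyde, DAPI, 40X confocal at fixed settings. ImageJ gave background-corrected cell fluorescence, or integrated density per nucleus. Two or three experiments.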

[2] = particularly at physiological pH; ref Jungbauer, et al., 2009; cited from earlier work

Substance: AF488-Aβ42 monomers: Aβ42 monomers labeled at primary amines with Alexa Fluor 488 TFP ester, isolated by SEC
- solubility [1]: solubility issues were not encountered
- uptake by primary microglia, AF488-labeled Aβ42 (primary murine microglia; 5 µM, imaged directly): not taken up readily
- internalization by microglia (confocal) (primary murine microglia; 10 µM, 37 °C, time course, 40X confocal, ImageJ quantitation): Much lower levels

Substance: AF488-N-terminal-labeled Aβ42: N-terminally AF488-labeled Aβ42 of Jungbauer et al., 2009
- solubility [2]: limited solubility

Substance: unlabeled Aβ42 monomers: Aβ1–42 monomers isolated by SEC in aCSF
- uptake by primary microglia, unlabeled Aβ42 (primary murine microglia; 5 µM): not taken up readily

Substance: unlabeled Aβ42 protofibrils: Aβ1–42 soluble protofibrils formed in aCSF and isolated by SEC
- uptake by primary microglia, unlabeled Aβ42 (primary murine microglia; 5 µM): rapid and extensive
